Columns and labels:
[1] = species: Cavia porcellus; test: Binding affinity ratio of kappa opioid receptor (guinea pig brain membranes) with respect to delta opioid receptor( rat brain membranes); format: cell membranes; conditions: Membrane
Summary of the method: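 Ratio of IC50 from [³H]U69,593 binding to μ/δ-depleted guinea pig brain membranes over IC50 from [³H]DADLE binding to rat brain membranes (μ sites blocked with 100 nM DAMGO). Both assays run at 25 °C in Tris-HCl pH 7.4, nine concentrations, run twice.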

[2] = molecular target: Mu-type opioid receptor (Rattus norvegicus, UniProt P33535); test: Binding affinity for Opioid receptor mu 1 by the inhibition of binding of [3H]DAMGO in rat brain membranes.; format: cell membranes
Mu-type opioid receptor (Rattus norvegicus, UniProt P33535), sequence (P33535 whole entry): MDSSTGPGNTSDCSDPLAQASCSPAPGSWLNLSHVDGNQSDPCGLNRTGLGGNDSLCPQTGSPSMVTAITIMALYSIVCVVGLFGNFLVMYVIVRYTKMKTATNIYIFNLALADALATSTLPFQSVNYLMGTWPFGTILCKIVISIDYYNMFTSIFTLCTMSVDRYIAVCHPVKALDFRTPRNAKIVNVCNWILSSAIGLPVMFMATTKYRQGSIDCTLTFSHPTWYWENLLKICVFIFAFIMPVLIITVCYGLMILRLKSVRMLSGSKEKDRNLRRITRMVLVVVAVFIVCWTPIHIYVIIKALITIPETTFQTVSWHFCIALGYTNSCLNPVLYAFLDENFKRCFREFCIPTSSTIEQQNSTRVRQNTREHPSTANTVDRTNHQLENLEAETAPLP
Summary of the method: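 Rat brain membranes with [³H]DAMGO at 1-3 nM, incubated 4 h at 25 °C in 50 mM Tris-HCl pH 7.4 plus protease inhibitor cocktail. Nonspecific binding measured with 20 μM levallorphan. Radioligand displaced by nine drug concentrations, in two runs. Drugs diluted in 10 mM Tris-HCl pH 7.4 containing 1 mg/mL BSA. IC50 reported.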

[3] = molecular target: T1, Delta-type opioid receptor (Rattus norvegicus, UniProt P33533); test: Binding affinity for Opioid receptor delta 1 by the inhibition of binding of [3H]DADAL in rat brain membranes.; format: cell membranes
T1 sequence (P33533 whole entry): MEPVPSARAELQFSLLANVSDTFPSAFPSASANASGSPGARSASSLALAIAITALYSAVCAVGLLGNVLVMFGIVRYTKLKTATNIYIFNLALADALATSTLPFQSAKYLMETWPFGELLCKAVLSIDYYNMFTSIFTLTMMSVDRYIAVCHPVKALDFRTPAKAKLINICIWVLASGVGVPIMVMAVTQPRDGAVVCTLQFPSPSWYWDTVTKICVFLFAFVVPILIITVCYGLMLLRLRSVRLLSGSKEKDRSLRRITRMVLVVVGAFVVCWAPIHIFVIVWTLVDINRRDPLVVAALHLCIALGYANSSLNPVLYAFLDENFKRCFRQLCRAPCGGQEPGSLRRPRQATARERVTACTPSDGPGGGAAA
Summary of the method: (§1)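 Rat brain membranes labelled with [³H]DADLE at 1.7-2.5 nM. Incubation 3-4 h at 25 °C in Tris-HCl pH 7.4 with 100 mM choline chloride, 3 mM MnCl₂, protease inhibitor cocktail and 100 nM DAMGO to block μ sites. Nonspecific binding defined with 20 μM levallorphan. Nine test concentrations, run twice. IC50 reported.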

[4] = molecular target: Kappa-type opioid receptor (Cavia porcellus, UniProt P41144); test: Binding affinity for Opioid receptor kappa 1 by the inhibition of binding of [3H]U-69593 in guinea pig brain membranes.; format: cell membranes
Kappa-type opioid receptor, sequence (P41144 whole entry): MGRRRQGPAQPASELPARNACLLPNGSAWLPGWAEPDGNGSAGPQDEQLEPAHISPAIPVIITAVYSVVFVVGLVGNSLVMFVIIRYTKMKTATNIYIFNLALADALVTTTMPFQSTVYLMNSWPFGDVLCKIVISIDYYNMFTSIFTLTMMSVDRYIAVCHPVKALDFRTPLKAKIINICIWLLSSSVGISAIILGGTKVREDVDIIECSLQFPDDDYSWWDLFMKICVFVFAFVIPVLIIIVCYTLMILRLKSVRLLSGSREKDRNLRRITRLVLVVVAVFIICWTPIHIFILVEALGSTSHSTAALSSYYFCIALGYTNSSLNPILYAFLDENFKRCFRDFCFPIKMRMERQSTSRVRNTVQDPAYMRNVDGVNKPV
Summary of the method: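 Guinea pig brain membranes, first depleted of μ and δ sites by pretreatment with irreversible ligands BIT and FIT. Nonspecific binding from 1 μM U69,593. Nine concentrations, run twice. IC50 reported.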

[5] = molecular target: Opioid receptors; mu & delta (Rattus norvegicus) (UniProt P33533+P33535); test: Binding affinity ratio on mu opioid receptor( rat brain membranes) with respect to delta opioid receptor (rat brain membranes)
Opioid receptors; mu & delta (Rattus norvegicus), sequence (P33533 whole entry, looked up): as the sequence (P33533 whole entry) above
Opioid receptors; mu & delta (Rattus norvegicus), sequence (P33535 whole entry, looked up): as the sequence (P33535 whole entry) above
Summary of the method: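 Ratio of IC50 from [³H]DAMGO binding to rat brain membranes over IC50 from [³H]DADLE binding to rat brain membranes (μ sites blocked with 100 nM DAMGO). Both assays run at 25 °C in Tris-HCl pH 7.4, nine concentrations, run twice.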

[6] = molecular target: Mu-type opioid receptor (Homo sapiens, UniProt P35372); test: Binding affinity for micro receptors by the inhibition of binding of [3H]DAMGO to Opioid receptor mu 1 in human cloned receptors.
Mu-type opioid receptor (Homo sapiens, UniProt P35372), sequence (P35372 whole entry): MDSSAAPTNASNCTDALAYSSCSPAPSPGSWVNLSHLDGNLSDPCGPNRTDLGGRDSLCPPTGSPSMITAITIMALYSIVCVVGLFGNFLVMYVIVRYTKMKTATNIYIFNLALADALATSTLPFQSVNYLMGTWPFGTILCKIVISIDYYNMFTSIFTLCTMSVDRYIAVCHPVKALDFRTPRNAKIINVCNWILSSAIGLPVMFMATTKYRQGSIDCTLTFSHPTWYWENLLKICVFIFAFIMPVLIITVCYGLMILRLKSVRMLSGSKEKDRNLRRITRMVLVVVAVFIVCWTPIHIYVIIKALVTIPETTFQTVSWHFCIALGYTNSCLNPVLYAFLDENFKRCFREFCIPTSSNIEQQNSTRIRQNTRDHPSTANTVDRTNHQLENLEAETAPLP
Summary of the method: (§2)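 Crude membranes from B82 mouse fibroblasts stably expressing human μ receptor, with 1.0 nM [³H]DAMGO. Samples incubated 3 h at 25 °C; nonspecific binding from 10 μM naltrexone; 10 inhibitor concentrations, with totals in duplicate. Filtered on PEI-treated glass-fiber filters, washed with cold saline, scintillation counted. IC50 by nonlinear regression.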

[7] = molecular target: Opioid receptors; mu & delta (Homo sapiens) (UniProt P41143+P35372); test: Relative binding affinity to mu and delta opioid receptors; format: protein assay
Opioid receptors; mu & delta (Homo sapiens), sequence (P35372 whole entry, looked up): as the sequence (P35372 whole entry) above
Opioid receptors; mu & delta (Homo sapiens), sequence (P41143 whole entry, looked up): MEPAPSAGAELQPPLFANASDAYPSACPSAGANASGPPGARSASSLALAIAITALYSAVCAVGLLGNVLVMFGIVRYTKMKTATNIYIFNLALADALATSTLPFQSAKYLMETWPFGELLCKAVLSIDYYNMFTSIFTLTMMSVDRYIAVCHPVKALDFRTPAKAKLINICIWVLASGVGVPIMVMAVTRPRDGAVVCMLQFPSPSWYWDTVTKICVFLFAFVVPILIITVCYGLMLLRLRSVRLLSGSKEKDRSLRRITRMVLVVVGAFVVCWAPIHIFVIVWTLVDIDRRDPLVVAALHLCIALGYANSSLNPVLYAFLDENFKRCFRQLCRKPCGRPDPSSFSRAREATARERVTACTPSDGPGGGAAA

[8] = molecular target: Delta-type opioid receptor (Homo sapiens, UniProt P41143); test: Binding affinity for Opioid receptor delta 1 by the inhibition of binding of [3H]-p-DPDPE human cloned receptors.
Delta-type opioid receptor (Homo sapiens, UniProt P41143), sequence (P41143 whole entry): as the sequence (P41143 whole entry, looked up) above
Summary of the method: as §2, with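 “from CHO cells” for “from B82 mouse fibroblasts”, “human δ” for “human μ”, “with 0.75” for “with 1.0”, “nM [³H]-p-Cl-DPDPE.” for “nM [³H]DAMGO.”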

[9] = molecular target: T1, Delta-type opioid receptor; test: Binding affinity for Opioid receptor delta 1 as inhibition of [3H]DADAL binding to rat brain membranes; format: cell membranes, Membrane; summary of the method: as §1

SMILES	Ratio [1]	IC50 [2]	IC50 [3]	IC50 [4]	Ratio [5]	IC50 [6]	Mu/delta ratio [7]	IC50 [8]	IC50 [9]
C=CCN1C[C@H](C)N([C@@H](c2ccc(C(=O)N(CCCC)CCCC)cc2)c2cccc(OC)c2)C[C@H]1C	> 5.5	> 2500 nM	129 nM	> 2500 nM	> 5.5				
C=CCN1C[C@H](C)N([C@H](c2ccc(C(N)=O)cc2)c2cccc(OC)c2)C[C@H]1C	> 5.5	> 2500 nM	451 nM	> 2500 nM	> 5.5				
C=CCN1C[C@H](C)N([C@H](c2ccc(C(=O)N3CCCCC3)cc2)c2cccc(OC)c2)C[C@H]1C	> 684	> 2500 nM	14.6 nM	> 10000 nM	> 171	6 µM	158	38 nM	
C=CCN1C[C@H](C)N([C@H](c2ccc(C(=O)N(CC)CC)cc2)c2cccc(OC)c2)C[C@H]1C [SNC-80]				7070 nM					
C=CCN1C[C@H](C)N([C@@H](c2ccc(C(=O)N3CCCCCC3)cc2)c2cccc(OC)c2)C[C@H]1C	> 81	> 2500 nM	124 nM	> 2500 nM	> 20				
C=CCN1C[C@H](C)N([C@H](c2ccc(C(=O)NCC)cc2)c2cccc(OC)c2)C[C@H]1C	2.3	242 nM		345 nM	1.6				150 nM
C=CCN1C[C@H](C)N([C@@H](c2ccc(C(=O)N(C)C)cc2)c2cccc(OC)c2)C[C@H]1C	> 11	> 2500 nM	234 nM	> 2500 nM	> 11				
C=CCN1C[C@H](C)N([C@H](c2ccc(C(=O)N(CCCC)CCCC)cc2)c2cccc(OC)c2)C[C@H]1C	> 71	> 2500 nM	34.5 nM	> 2500 nM	> 71				
C=CCN1C[C@H](C)N([C@@H](c2ccc(C(=O)N(CC)CCCC)cc2)c2cccc(OC)c2)C[C@H]1C	> 66	5880 nM	151 nM	> 10000 nM	39				
C=CCN1C[C@H](C)N([C@@H](c2ccc(C(=O)N3CCCCC3)cc2)c2cccc(OC)c2)C[C@H]1C	> 22	> 2500 nM	450 nM	> 10000 nM	> 5.5				
C=CCN1C[C@H](C)N([C@H](c2ccc(C(=O)N(C)CC)cc2)c2cccc(OC)c2)C[C@H]1C	> 2380	7370 nM	4.2 nM	> 10000 nM	1760	12.1 µM	1510	8 nM	
C=CCN1C[C@H](C)N([C@H](c2ccc(C(=O)N(CC)CCCC)cc2)c2cccc(OC)c2)C[C@H]1C	> 1520	1890 nM	6.6 nM	> 10000 nM	286	3.34 µM	327	10.2 nM	
C=CCN1C[C@H](C)N([C@@H](c2ccc(C(=O)N(C)CC)cc2)c2cccc(OC)c2)C[C@H]1C	> 41	> 2500 nM	60.6 nM	> 2500 nM	> 41				
C=CCN1C[C@H](C)N([C@@H](c2ccc(C(=O)NCC)cc2)c2cccc(OC)c2)C[C@H]1C	48	169 nM	34.4 nM	1630 nM	4.9				
C=CCN1C[C@H](C)N([C@H](c2ccc(C(=O)N3CCCC3)cc2)c2cccc(OC)c2)C[C@H]1C	> 552	> 2500 nM	18.1 nM	> 10000 nM	> 138	6.19 µM	233	26.6 nM	
C=CCN1C[C@H](C)N([C@H](c2ccc(C(=O)N3CCCCCC3)cc2)c2cccc(OC)c2)C[C@H]1C	> 1220	> 2500 nM	8.2 nM	> 10000 nM	> 305	4.47 µM	344	13 nM	
C=CCN1C[C@H](C)N([C@@H](c2ccc(C(=O)N(C(C)C)C(C)C)cc2)c2cccc(OC)c2)C[C@H]1C	> 7.3	> 2500 nM	344 nM	> 2500 nM	> 7.3				
C=CCN1C[C@H](C)N([C@@H](c2ccc(C(N)=O)cc2)c2cccc(OC)c2)C[C@H]1C	> 6.4	> 2500 nM	389 nM	> 2500 nM	> 6.4				
C=CCN1C[C@H](C)N([C@@H](c2ccc(C(=O)N(CCC)CCC)cc2)c2cccc(OC)c2)C[C@H]1C	> 65	4340 nM	153 nM	> 10000 nM	28				
C=CCN1C[C@H](C)N([C@H](c2ccc(C(=O)N(C)C)cc2)c2cccc(OC)c2)C[C@H]1C	> 2080	3260 nM	4.8 nM	> 10000 nM	679	9.72 µM	540	18 nM	
C=CCN1C[C@H](C)N([C@H](c2ccc(C(=O)NC(CC)CC)cc2)c2cccc(OC)c2)C[C@H]1C	> 14	> 2500 nM	176 nM	> 2500 nM	> 14				
C=CCN1C[C@H](C)N([C@H](c2ccc(C(=O)N(C(C)C)C(C)C)cc2)c2cccc(OC)c2)C[C@H]1C	> 352	> 2500 nM	7.1 nM	> 2500 nM	> 352	6.84 µM	1370	5 nM	
C=CCN1C[C@H](C)N([C@H](c2ccc(C(=O)NC(C)(C)C)cc2)c2cccc(OC)c2)C[C@H]1C	> 8.9	> 2500 nM	281 nM	> 2500 nM	> 8.9				
C=CCN1C[C@H](C)N([C@@H](c2ccc(C(=O)N3CCCC3)cc2)c2cccc(OC)c2)C[C@H]1C	> 38	> 2500 nM	265 nM	> 10000 nM	> 9.4				
C=CCN1C[C@H](C)N([C@H](c2ccc(C(=O)N(CCC)CCC)cc2)c2cccc(OC)c2)C[C@H]1C	> 763	3990 nM	13.1 nM	> 10000 nM	305	6.08 µM	811	7.5 nM	
